From ChEMBL document CHEMBL1122522, “Conformationally restricted retinoids” (1984)
Each block holds one compound with its values, some of them ahead of it.

Experiments:
[1] = Mortality range in days at dose 300 umol/kg day; 12-15; type: functional, Mus musculus
In short: (§1)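 Adult female Swiss mice (20–25 g) had chow and water ad libitum. The retinoid was homogenized as a suspension in aqueous 8% Cremophor EL plus 10% propylene glycol. It was given ip as 10 weekday injections over 14 days. Controls received vehicle alone. Survivors were weighed on days 1, 5, 10 and 15, and dates of death were recorded. Survival was scored at days 8 and 15.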

[2] = Mortality range in days at dose 600 umol/kg day; 7-10; type: functional, Mus musculus; in short: as §1
[3] = Percent survivors at dose 200 umol/kg day; type: functional, Mus musculus; in short: as §1
[4] = organism: Mus musculus; assay: Tested for relative activity in a 20-week anti-papilloma experiment in female CD-1 mice at dose 17 nmol; type: functional
In short: (§2)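 Female Charles River CD-1 mice, 8 weeks old, in random groups of 25–30, were shaved 2 days before initiation with 200 nmol DMBA in acetone on the back. From 2 weeks on, 8.5 nmol TPA was applied twice weekly for 20 weeks. Retinoid in 0.2 mL acetone, or acetone alone for controls, was given 1 h before each TPA dose. Papillomas were counted weekly, and mean papillomas per mouse were compared with controls at 20 weeks.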

[5] = Percent survivors at dose 100 umol/kg day; type: functional, Mus musculus; in short: as §1
[6] = Percent survivors at dose 30 umol/kg day; type: functional, Mus musculus; in short: as §1
[7] = tested on: Cricetinae gen. sp.; assay: Activity of compound the was expressed as ratio of active hamster tracheal organ cultures(TOC) to the total cultures at 10e-10 M concentration; 4/13; type: functional, Cricetulus griseus, Trachea
In short: (§3)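 Tracheal organ cultures came from vitamin A-deficient hamsters. Each culture was scored for reversal of keratinization and reported as active cultures out of total cultures at each retinoid concentration tested (10⁻⁸ to 10⁻¹² M). The protocol followed earlier published methods.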

[8] = Percent survivors at dose 300 umol/kg day; type: functional, Mus musculus; in short: as §1
[9] = organism: Mus musculus; assay: Percent decrease in average number of papillomas at dose 170 nmol; type: functional; in short: as §2
[10] = target: T1, Ornithine decarboxylase (Mus musculus) (UniProt P00860); assay: Inhibition of the induction of ornithine decarboxylase in mouse epidermis by the tumor promoter 12-O-tetradecanoylphorbol-13-acetate (ODC) at dose 1.7 nmol
T1 sequence (whole entry): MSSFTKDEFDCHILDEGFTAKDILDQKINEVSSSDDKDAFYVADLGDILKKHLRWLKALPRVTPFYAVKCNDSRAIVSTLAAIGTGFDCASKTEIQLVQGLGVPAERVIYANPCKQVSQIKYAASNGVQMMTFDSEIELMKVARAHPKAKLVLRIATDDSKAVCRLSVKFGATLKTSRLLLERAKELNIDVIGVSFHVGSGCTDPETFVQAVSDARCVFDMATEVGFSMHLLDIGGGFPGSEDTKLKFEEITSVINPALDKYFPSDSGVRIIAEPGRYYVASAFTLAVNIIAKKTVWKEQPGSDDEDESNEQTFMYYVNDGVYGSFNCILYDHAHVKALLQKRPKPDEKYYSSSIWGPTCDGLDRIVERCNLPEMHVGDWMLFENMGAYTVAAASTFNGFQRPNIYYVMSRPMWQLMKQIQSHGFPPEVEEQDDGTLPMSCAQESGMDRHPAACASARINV

[11] = tested on: Cricetinae gen. sp.; assay: Molarity required to effect reversal of keratinization in 50% of cultures.; type: functional, Cricetulus griseus
[12] = organism: Mus musculus; assay: Tested for relative activity in a 20-week anti-papilloma experiment in female CD-1 mice at dose 170 nmol; type: functional; in short: as §2
[13] = target: T1, Ornithine decarboxylase (Mus musculus); assay: Inhibition of the induction of ornithine decarboxylase in mouse epidermis by the tumor promoter 12-O-tetradecanoylphorbol-13-acetate (ODC) at dose 17 nmol
[14] = Mortality range in days at dose 200 umol/kg day; type: functional, Mus musculus; in short: as §1
[15] = organism: Mus musculus; assay: Percent decrease in average number of papillomas at dose 17 nmol; type: functional; in short: as §2
[16] = tested on: Cricetinae gen. sp.; assay: Activity of compound the was expressed as ratio of active hamster tracheal organ cultures(TOC) to the total cultures at 10e-8 M concentration; 7/7; type: functional, Cricetulus griseus, Trachea; conditions: at 0.01 µM
[17] = Percent survivors at dose 600 umol/kg day; type: functional, Mus musculus; in short: as §1
[18] = tested on: Cricetinae gen. sp.; assay: Activity of compound the was expressed as ratio of active hamster tracheal organ cultures(TOC) to the total cultures at 10e-9 M concentration; 7/7; type: functional, Cricetulus griseus, Trachea; in short: as §3
[19] = tested on: Cricetinae gen. sp.; assay: Activity of compound the was expressed as ratio of active hamster tracheal organ cultures(TOC) to the total cultures at 10e-8 M concentration; type: functional, Cricetulus griseus, Trachea; in short: as §3
[20] = tested on: Cricetinae gen. sp.; assay: Activity of compound the was expressed as ratio of active hamster tracheal organ cultures(TOC) to the total cultures at 10e-10 M concentration; type: functional, Cricetulus griseus, Trachea; in short: as §3
[21] = tested on: Cricetinae gen. sp.; assay: Activity of compound the was expressed as ratio of active hamster tracheal organ cultures(TOC) to the total cultures at 10e-9 M concentration; type: functional, Cricetulus griseus, Trachea; in short: as §3
[22] = tested on: Cricetinae gen. sp.; assay: Activity of compound the was expressed as ratio of active hamster tracheal organ cultures(TOC) to the total cultures at 10e-11 M concentration; 1/8; type: functional, Cricetulus griseus, Trachea; conditions: at 10 pM
[23] = tested on: Cricetinae gen. sp.; assay: Activity of compound the was expressed as ratio of active hamster tracheal organ cultures(TOC) to the total cultures at 10e-9 M concentration; 14/15; type: functional, Cricetulus griseus, Trachea; conditions: at 0.001 µM
[24] = target: T1, Ornithine decarboxylase (Mus musculus); assay: TInhibition of the induction of ornithine decarboxylase in mouse epidermis by the tumor promoter 12-O-tetradecanoylphorbol-13-acetate (ODC) at dose 17 nmol
[25] = tested on: Cricetinae gen. sp.; assay: Activity of compound the was expressed as ratio of active hamster tracheal organ cultures(TOC) to the total cultures at 10e-10 M concentration; 4/15; type: functional, Cricetulus griseus, Trachea; conditions: at 0.0001 µM
[26] = target: T1, Ornithine decarboxylase (Mus musculus); assay: Inhibition of the induction of ornithine decarboxylase in mouse epidermis by the tumor promoter 12-O-tetradecanoylphorbol-13-acetate (ODC) at dose 17 nmol * p<0.01
[27] = target: T1, Ornithine decarboxylase (Mus musculus); assay: Inhibition of the induction of ornithine decarboxylase in mouse epidermis by the tumor promoter 12-O-tetradecanoylphorbol-13-acetate (ODC) at dose 1.7 nmol * Inhibition not significant
[28] = tested on: Cricetinae gen. sp.; assay: Activity of compound the was expressed as ratio of active hamster tracheal organ cultures(TOC) to the total cultures at 10e-9 M concentration; 3/7; type: functional, Cricetulus griseus, Trachea; in short: as §3
[29] = tested on: Cricetinae gen. sp.; assay: Activity of compound the was expressed as ratio of active hamster tracheal organ cultures(TOC) to the total cultures at 10e-8 M concentration; 4/7; type: functional, Cricetulus griseus, Trachea; in short: as §3
[30] = tested on: Cricetinae gen. sp.; assay: Activity of compound the was expressed as ratio of active hamster tracheal organ cultures(TOC) to the total cultures at 10e-10 M concentration; 1/6; type: functional, Cricetulus griseus, Trachea; in short: as §3
[31] = tested on: Cricetinae gen. sp.; assay: Activity of compound the was expressed as ratio of active hamster tracheal organ cultures(TOC) to the total cultures at 10e-11 M concentration; 7/7; type: functional, Cricetulus griseus, Trachea; conditions: in the assay text read “10e-9 M” for “100 pM”; in short: as §3
[32] = target: T1, Ornithine decarboxylase (Mus musculus); assay: Inhibition of the induction of ornithine decarboxylase in mouse epidermis by the tumor promoter 12-O-tetradecanoylphorbol-13-acetate (ODC) at dose 1.7 nmol * p<0.001
[33] = tested on: Cricetinae gen. sp.; assay: Activity of compound the was expressed as ratio of active hamster tracheal organ cultures(TOC) to the total cultures at 10e-12 M concentration; 0/6; type: functional, Cricetulus griseus, Trachea; conditions: in the assay text read “1 nM” for “10 pM”; in short: as §3
[34] = tested on: Cricetinae gen. sp.; assay: Activity of compound the was expressed as ratio of active hamster tracheal organ cultures(TOC) to the total cultures at 10e-10 M concentration; 7/7; type: functional, Cricetulus griseus, Trachea; conditions: in the assay text read “10e-8 M” for “1 nM”; in short: as §3
[35] = target: T1, Ornithine decarboxylase (Mus musculus); assay: Inhibition of the induction of ornithine decarboxylase in mouse epidermis by the tumor promoter 12-O-tetradecanoylphorbol-13-acetate (ODC) at dose 17 nmol * p<0.001

SMILES: C/C(=C\c1ccc(C(=O)O)cc1)c1ccc2c(c1)C(C)(C)CCO2
Mortality range [1]: 15 days
Mortality range [2]: 10 days
Survivors at day 8 [3]: 100%
Survivors at day 15 [3]: 90%
Activity [4]: 53%
Survivors at day 8 [5]: 100%
Survivors at day 15 [5]: 100%
Survivors at day 8 [6]: 100%
Activity [7]: 4%
Survivors at day 8 [8]: 100%
Survivors at day 15 [8]: 50%
Decrease [9]: 94%
inhibition [10]: 42%
ED50 [11]: 2e-10
Activity [12]: 38%
inhibition [13]: 81%
Mortality range [14]: 14 days
Decrease [15]: 75%
Activity [16]: 7%
Survivors at day 8 [17]: 70%
Survivors at day 15 [17]: 0%
Activity [18]: 100%

SMILES: CCOC(=O)c1ccc(/C=C/c2ccc3c(c2)C2CCC3C2)cc1 (centres undefined)
inhibition [26]: 39%
inhibition [27]: 15%
Activity [28]: 43%
ED50 [11]: 3e-09
Activity [29]: 4%
Activity [30]: 1%

SMILES: CCOC(=O)c1ccc(/C=C(\C)[C@H]2CC2C2=C(C)CCCC2(C)C)cc1 (some centres undefined)
Activity [31]: 7%
inhibition [32]: 77%
Activity [33]: 0%
Activity [34]: 7%
ED50 [11]: 3e-10
inhibition [35]: 80%

Continued, in another order:

inhibition [10]: 34%
inhibition [13]: 55%
SMILES: CC1=C(c2ccc(-c3ccc(C(=O)O)cc3)cc2)C(C)(C)CCC1
Activity [19]: 7%
Activity [20]: 2%
ED50 [11]: 3e-09
Activity [21]: 2%

inhibition [24]: 83%
inhibition [10]: 45%
SMILES: CC1=C(CC/C(C)=C/c2ccc(C(=O)O)cc2)C(C)(C)CCC1
Activity [22]: 1 active cultures
Activity [23]: 14 active cultures
ED50 [11]: 3e-10
Activity [25]: 4 active cultures
Activity [16]: 7%

inhibition [10]: 77%
SMILES: CC1=C(/C=C/C(C)=C/c2ccc(C(=O)O)cc2)C(C)(C)CCC1
ED50 [11]: 3e-10
